Source: PubChem (several laboratories)
Hits are enriched below; roughly 1.9% of the tested compounds scored in any of these assays.
Glyco luc inh: blocks N-linked glycosylation in D54 reporter cells; D54 ERlucT glycosylation luciferase reporter, 24 h; percent of 100 nM tunicamycin response; reporter increase, % at 12.5 µM; hit rate 0.23% among 360,000; AID 588692;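 active = mean luciferase reporter signal, scaled so untreated is 0 and the glycosylation-blocking control 100, at or above a set limit in every replicate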;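 also: luciferase carries N-glycosylation sites so blocking glycosylation raises the light; 0% = median of neutral control wells and 100% = median of 100 nM tunicamycin wells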
Vif imaging: inhibitors of HIV Vif; HEK293T cells, Vif self-association by quenched fluorescence, imaging, 24 h; inhibition, % at 7.49 µM; hit rate 0.35% among 340,000; AID 602346; in the data active = inhibition above about 50%, passing the limit was not always enough
MsrA inh: inhibitors of bovine MsrA; hit rate 0.75% among 360,000; inhibition, % at 15.5 µM; purified bovine MsrA, absorbance read-out; in the data active = inhibition above about 4.5%;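 also: 0% = vehicle wells with enzyme and 100% = reference inhibitor wells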
UCH37 DUB inh: inhibitors of human deubiquitinating enzyme UCH37 | inhibition, % (concentration not given with the values) | purified proteasome/UCH37, Ub-AMC cleavage fluorescence | hit rate 0.33% among 330,000 | Q9Y5K5;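 active = mean inhibition over replicate wells above about 20%, limit read from the data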;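 also: 0% = compound-free wells with enzyme and 100% = wells lacking proteasome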
Target sequence (Q9Y5K5 whole entry, looked up): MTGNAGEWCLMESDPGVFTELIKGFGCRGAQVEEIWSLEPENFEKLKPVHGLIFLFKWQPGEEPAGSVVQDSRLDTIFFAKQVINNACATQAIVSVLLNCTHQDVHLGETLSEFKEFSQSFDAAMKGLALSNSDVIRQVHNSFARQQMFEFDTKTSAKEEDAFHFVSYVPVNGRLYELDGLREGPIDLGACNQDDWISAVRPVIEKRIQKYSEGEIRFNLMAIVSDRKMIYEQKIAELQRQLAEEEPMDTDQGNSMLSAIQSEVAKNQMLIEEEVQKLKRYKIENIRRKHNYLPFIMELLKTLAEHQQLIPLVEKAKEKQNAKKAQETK
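System: Proteasome-associated human UCH37 deubiquitinase; Input: 0.15 nM proteasome in added enzyme buffer; Also added: Ub-AMC substrate from 1 µM stock; Incubation: 30 min compound-proteasome preincubation then 25 min substrate reaction, room temperature; Detection: fluorescence, ex 355 nm, em 460 nm; Read-out: % inhibition of Ub-AMC cleavage fluorescence; Benchmarks: no-proteasome and no-compound wells.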
MsrA act: bovine methionine sulfoxide reductase A activation. purified bovine MsrA, absorbance read-out. activation, % at 10.6 µM. hit rate 0.3% among 360,000; in the data active = activation above about 7.5%;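 also: 0% = vehicle and 100% = reference activator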
aDG glyco act: increases alpha dystroglycan glycosylation; Pro5-aDG cells, alpha-DG glycosylation AlphaScreen (IIH6); 0% Pro5, 100% B10-LARGE cell signal; activation, % at 10 µM; hit rate 0.22% among 360,000;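 active = activation of at least 8% versus controls, or a plate z-score of at least 8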;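 also: Pro5 are CHO cells carrying HIG-tagged alpha-DG that lacks glycosylation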
Numbers without * were called inactive; i = inactive; . = not tested or not shown; + = active, no number.

SMILES | Glyco luc inh | Vif imaging | MsrA inh | UCH37 DUB inh | MsrA act | aDG glyco act
C[N+](C)(C)CCN1C(=O)CSC1=O | 1 | 55* | 0 | 2 | -1 | 0
CN(C)c1nc(NCc2ccccc2)nc(SCC(=O)Nc2ccccc2)n1 | -6 | -9 | 1 | -1 | 18* | 1
COc1cccc(C=NNC(=O)C(=O)N2CCCC2)c1 | . | . | . | 4 | . | .
NS(=O)(=O)c1ccc(N=Nc2c(=O)[nH]n3c(=O)c4c([nH]c23)CCCC4)cc1 | 1 | . | 2 | 21* | -3 | 0
O=C(CN1C(=O)N/C(=C\c2ccccc2OCc2ccc(C(=O)O)cc2)C1=O)Nc1ccc(F)cc1 | -1 | 11 | 4.7* | -3 | -8 | 0
C(/C=C/c1ccccc1)=NNc1nc(N2CCOCC2)nc(N2CCOCC2)n1 | . | . | . | 2 | . | .
CCOC1=C2[C@H](c3ccc(CC)cc3)N(S(=O)(=O)c3ccc(C)cc3)C[C@H]2C(C#N)(C#N)C(C#N)(C#N)C1 | 33* | . | 3 | . | -1 | 0
O=C(Cc1ccccc1)NN=Cc1ccc[nH]1 | . | . | . | 5 | . | .
CCn1c(CC(=O)Nc2ccccc2)nnc1SCC(=O)Nc1nnc(C)s1 | -3 | 68* | 0 | 2 | -3 | 0
Nc1ccc2nc(-c3cccc(-c4nc5ccc(N)cc5[nH]4)c3)[nH]c2c1 | 0 | -1 | 4.6* | -8 | -3 | 0
COc1ccc(O)c(C=NN2CCCCC2)c1 | . | . | . | 7 | . | .
CCn1c(CC(=O)Nc2ccccc2F)nnc1SCC(=O)Nc1nnc(C)s1 | 1 | 28 | -1 | 5 | -2 | 0
Cc1[nH]c2ccccc2c1C=NNC(=O)c1cccc(Br)c1 | . | . | . | -9 | . | .
COCCNC(=O)c1nn2c(C(F)(F)F)cc(-c3ccccc3)nc2c1Cl | 3 | 106* | 0 | -6 | -1 | 0
O=C(O)c1ccc(NN=C2CCSc3ccc(F)cc32)cc1 | . | . | . | 13 | . | .
Cc1c(C(=O)N2CCCC2)sc(NC(=O)c2ccccc2)c1C#N | 1 | -4 | 4.6* | 9 | -3 | 0
COc1ccc(N(CC(=O)NN=Cc2ccc(C(=O)O)cc2)S(=O)(=O)c2ccc(NC(C)=O)cc2)cc1 | . | . | . | 4 | . | .
CC(=O)Nc1ccc(-c2ccnc3c2CC(C(=O)NCCc2ccccc2)O3)cc1 (stereo unspecified) | -3 | -4 | -1 | . | -4 | 0
S=C(NCCc1ccccc1)NN=Cc1c(Cl)cccc1Cl | . | . | . | 2 | . | .
CCOC(=O)c1cc2sccc2n1CC(=O)N1c2ccccc2CC1C (stereo unspecified) | 377* | 2 | -1 | 3 | -2 | 0
CCC(CO)Oc1cc(NCc2ccc(Cl)cc2)c2ncn(C(C)C)c2c1 (stereo unspecified) | 7 | 106* | 2 | 0 | -2 | 0
O=C(NCC1CCCO1)C(=O)NN=Cc1ccc2c(c1)OCO2 (stereo unspecified) | . | . | . | 11 | . | .
O=C(CCc1ccccc1)Nc1ccccc1 | -1 | 55* | 1 | 1 | -1 | 0
Cc1ccc(NC(=O)/C=C/c2ccco2)nc1 | 3 | 51* | 5.0* | 12 | -5 | 0
CC(C)CCNC(=O)CCc1nnc(COc2ccccc2)o1 | 1 | 86* | 2 | 3 | -10 | 0
SMILES | Glyco luc inh | Vif imaging | MsrA inh | UCH37 DUB inh | MsrA act | aDG glyco act
CC1Cc2cc(/C=C3/SC(=S)N(C)C3=O)ccc2O1 (stereo unspecified) | -6 | 8 | 1 | 6 | -1 | 0
Cc1ccc(S(=O)(=O)NCCc2cc3ccc(C)cc3[nH]c2=O)cc1 | 0 | -12 | 1 | -1 | -1 | 0
O=C(NC(Cc1ccccc1)C(=O)O)/C(=C/c1ccccc1)NC(=O)c1cccc(Br)c1 (stereo unspecified) | 1 | 0 | 0 | 31* | -3 | 0
CCOC(=O)c1sc(NC(=O)CSc2nnc(-c3ccco3)n2CC)c(C(=O)OCC)c1C | -1 | -11 | -1 | 3 | -1 | 0
CCC(=NO)c1c(O)c2c(n(-c3ccccc3)c1=O)CCCC2 | . | . | . | 1 | . | .
CCc1cc2c(Sc3nc4ccccc4s3)ncnc2s1 | 6 | 89* | 2 | -2 | 0 | 0
CC1CC(=NNC(=S)NCc2ccccc2)CC(C)(C)C1 (stereo unspecified) | . | . | . | 6 | . | .
CC(=NNC(=O)c1ccc2c(c1)OCO2)c1ccc(NC(=O)c2ccc(F)cc2)cc1 | . | . | . | -6 | . | .
CCC(=NNC(=O)c1ccccc1)c1ccc(OCCN2CCOCC2)cc1 | . | . | . | 4 | . | .
Cc1ccccc1C=NNc1ccc(Cl)nn1 | . | . | . | -6 | . | .
COc1ccc(C(C)=NN2C(=O)c3ccccc3NC2c2ccc(O)c(OC)c2)cc1 (stereo unspecified) | . | . | . | -4 | . | .
COc1cc(NC(=S)N2CCC(C(N)=O)CC2)c(OC)cc1Cl | 1 | 8 | -1 | 31* | -4 | 0
CCN(CC)c1ccc2cc(-c3nc4ccccc4[nH]3)c(=O)oc2c1 | -20 | . | . | 2 | 0 | 2
Cc1cccn2c(=O)c3cc(C(=O)NCCN4CCOCC4)c(=N)n(CCc4ccccc4)c3nc12 | 31* | 1 | 0 | -162 | -6 | 1
CC1CC(=NNc2nc3ccccc3[nH]2)CC(C)(C)C1 (stereo unspecified) | . | . | . | 6 | . | .
c1ccc2sc(Sc3ncnc4sccc34)nc2c1 | 22 | -6 | 0 | 2 | -9 | 1
CCN(N=Cc1ccccc1)c1cc(=O)n(C)c(=O)[nH]1 | . | . | . | 13 | . | .
O=[N+]([O-])c1cccc(S(=O)(=O)c2ccc(NCCO)c([N+](=O)[O-])c2)c1 | 3 | 32 | 0 | 32* | -2 | 0
Cc1ccc(C(=O)Nc2scc(-c3ccccc3)c2C(=O)O)o1 | 0 | 3 | 4.6* | 3 | -6 | 0
Cc1ccc(NC(=O)CSC(C)C(=O)OCC(=O)N2CCN(C(=O)c3ccco3)CC2)cc1 (stereo unspecified) | -1 | 61* | 0 | 3 | -3 | 0
COc1cc(C=NN2CCN(c3ccc(Cl)cc3)CC2)cc(OC)c1OC(C)=O | . | . | . | 2 | . | .
CCOc1ccc(OCC)c(S(=O)(=O)NCc2ccccc2)c1 | 0 | 55* | -1 | 2 | -4 | 0
O=C1C=CC(=O)c2c(O)c(N3CCN(CCO)CC3)c(Cl)c(O)c21 | -19 | 127* | 0 | . | -8 | 0
CCN(CC)c1ccc(C=NNC(=O)OC)c(O)c1 | . | . | . | 3 | . | .
Cc1ccc(S(=O)(=O)[N-]c2nc3ccccc3nc2-n2cc[n+](Cc3ccccc3)c2)cc1 | 43* | -10 | 0 | -76 | -4 | 0
CCn1c(/C=C/c2ccc(F)cc2)nc2ccccc2c1=O | 3 | 60* | 3 | 7 | -5 | 0
COc1cc(C=Nn2cnc3c(sc4nc(C)cc(C)c43)c2=O)ccc1O | . | . | . | 2 | . | .
CC(/C=C/c1ccc2c(c1)OCO2)=N\NC(=O)c1ccccc1 | 3 | 1 | 4 | . | -5 | 0
Cc1cccn2c(=O)c3cc(C(=O)N4CCCCC4)sc3nc12 | 34* | -2 | 0 | i | -5 | 0
